Experimental data reported in ChEMBL document CHEMBL1800018, “Discovery of a series of imidazo[4,5-b]pyridines with dual activity at angiotensin II type 1 receptor and peroxisome proliferator-activated receptor-γ” (J Med Chem, 2011).
The source made the active and inactive calls. The rule behind the calls is not given here.

Assays:
[1] = molecular target: T1, Type-1 angiotensin II receptor (Homo sapiens, UniProt P30556); assay: Displacement of [125I]Tyr4-Sar1,Ile8-Angiotensin II from human Angiotensin 1 receptor after 60 mins by scintillation counting
T1 sequence (P30556 whole entry): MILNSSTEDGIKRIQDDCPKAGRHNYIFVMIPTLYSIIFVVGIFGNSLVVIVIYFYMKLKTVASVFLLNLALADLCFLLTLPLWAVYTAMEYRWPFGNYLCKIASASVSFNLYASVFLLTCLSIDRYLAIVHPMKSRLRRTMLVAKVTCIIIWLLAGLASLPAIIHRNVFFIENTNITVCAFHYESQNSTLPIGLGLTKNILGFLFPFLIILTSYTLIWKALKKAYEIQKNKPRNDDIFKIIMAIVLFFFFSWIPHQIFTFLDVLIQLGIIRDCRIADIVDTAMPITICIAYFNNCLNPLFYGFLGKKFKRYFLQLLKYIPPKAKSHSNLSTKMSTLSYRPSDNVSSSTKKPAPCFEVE

Rattus norvegicus [2] = assay: Antidiabetic activity in ZDF rat assessed as adiponectin level at 3 mg/kg, po QD for 40 days (reference value: 11.9+/-1.5 ug/ml); assay type: functional
Rattus norvegicus [3] = assay: Antidiabetic activity in ZDF rat assessed as body weight gain at 100 mg/kg, po QD for 40 days (reference value: 133+/-9 g); assay type: functional
Method in brief: (§1)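 Male ZDF rats, starting at about 6 weeks old, were dosed orally once daily for 40 days in 1.5% CMC/0.2% Tween 20 suspension, n = 8/group. Body weight was followed over the study. Gain was calculated per animal from day 0 to day 40 and compared with vehicle and pioglitazone (3 mg/kg) groups. Data are mean ± SEM.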

Rattus norvegicus [4] = assay: Antidiabetic activity in ZDF rat assessed as blood glucose level at 3 mg/kg, po QD for 40 days (reference value: 771+/-60 mg/dL); assay type: functional
[5] = Half life in rat at 1 mg/kg, iv; assay type: ADME, organism-based; set-up: dose 1 mg/kg, route intravenous; settings: in vivo
[6] = AUC in ZDF rat at 10 mg/kg, po; assay type: ADME, organism-based; set-up: dose 10 mg/kg, route oral; settings: plasma
Method in brief: (§2)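 Male ZDF rats; satellite animals outside the efficacy groups were given oral doses of 3, 10 or 100 mg/kg. Plasma Cmax and AUC were calculated from these animals.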

Rattus norvegicus [7] = assay: Antidiabetic activity in ZDF rat assessed as blood glucose level at 0.1 mg/kg, po QD for 40 days (reference value: 771+/-60 mg/dL); assay type: functional
[8] = AUC in SHR rat at 1 mg/kg, po; assay type: ADME, organism-based; set-up: dose 1 mg/kg, route oral; settings: plasma
Method in brief: (§3)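 SHR received a single oral dose of 1, 3 or 10 mg/kg. Systemic exposure was determined as plasma Cmax and AUC.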

[9] = molecular target: T2, Peroxisome proliferator-activated receptor alpha (Homo sapiens) (UniProt Q07869); assay: Transactivation of human PPARalpha
T2 sequence (whole entry): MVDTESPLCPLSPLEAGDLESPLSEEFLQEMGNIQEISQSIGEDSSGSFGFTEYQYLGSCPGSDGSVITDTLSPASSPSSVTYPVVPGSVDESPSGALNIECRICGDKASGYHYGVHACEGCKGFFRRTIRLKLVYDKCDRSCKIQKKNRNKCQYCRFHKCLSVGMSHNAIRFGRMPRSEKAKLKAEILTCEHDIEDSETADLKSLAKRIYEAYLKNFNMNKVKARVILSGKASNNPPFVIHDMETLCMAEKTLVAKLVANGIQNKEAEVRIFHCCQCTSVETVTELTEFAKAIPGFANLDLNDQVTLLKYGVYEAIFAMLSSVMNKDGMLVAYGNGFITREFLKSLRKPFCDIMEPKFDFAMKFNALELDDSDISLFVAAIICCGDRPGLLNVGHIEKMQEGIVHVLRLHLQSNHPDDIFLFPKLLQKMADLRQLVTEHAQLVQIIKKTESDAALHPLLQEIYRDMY

[10] = AUC in ZDF rat at 100 mg/kg, po; assay type: ADME, organism-based; set-up: dose 100 mg/kg, route oral; settings: plasma; method in brief: as §2
Rattus norvegicus [11] = assay: Antihypertensive activity in SHR rat assessed as decrease in arterial blood pressure at 10 mg/kg, po QD for 7 days; assay type: functional, Artery
Rattus norvegicus [12] = assay: Antidiabetic activity in ZDF rat assessed as adiponectin level at 1 mg/kg, po QD for 40 days (reference value: 11.9+/-1.5 ug/ml); assay type: functional
Rattus norvegicus [13] = assay: Antidiabetic activity in ZDF rat assessed as body weight gain at 0.1 mg/kg, po QD for 40 days (reference value: 133+/-9 g); assay type: functional; method in brief: as §1
Rattus norvegicus [14] = assay: Antihypertensive activity in SHR rat assessed as decrease in arterial blood pressure at 10 mg/kg, po administered as single dose; assay type: functional, Artery
Method in brief: (§4)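 SHR carried aortic radiotelemetry transmitters implanted under Telazol anesthesia and recovered for at least 1 week. Rats were randomized by 2 h baseline mean BP. Each received vehicle by oral gavage on Day 0 and a single drug dose (0.3–10 mg/kg) on Day 1, with BP followed 20 h each day. The change was taken as Day 1 minus Day 0, n = 8/group.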

Rattus norvegicus [15] = assay: Antihypertensive activity in SHR rat assessed as decrease in arterial blood pressure at 0.3 to 10 mg/kg, po administered as single dose measured after 20 hrs; assay type: functional, organism-based; settings: Artery; method in brief: as §4
[16] = AUC in rat at 1 mg/kg, iv; assay type: ADME, organism-based; set-up: dose 1 mg/kg, route intravenous; settings: plasma
Rattus norvegicus [17] = assay: Antidiabetic activity in ZDF rat assessed as adiponectin level at 10 mg/kg, po QD for 40 days (reference value: 11.9+/-1.5 ug/ml); assay type: functional
Rattus norvegicus [18] = assay: Antidiabetic activity in ZDF rat assessed as body weight gain at 30 mg/kg, po QD for 40 days (reference value: 133+/-9 g); assay type: functional; method in brief: as §1
Rattus norvegicus [19] = assay: Antidiabetic activity in ZDF rat assessed as triglyceride level at 30 mg/kg, po QD for 40 days (reference value: 618+/-52 mg/dL); assay type: functional
Rattus norvegicus [20] = assay: Antidiabetic activity in ZDF rat assessed as triglyceride level at 3 mg/kg, po QD for 40 days (reference value: 618+/-52 mg/dL); assay type: functional
Rattus norvegicus [21] = assay: Antidiabetic activity in ZDF rat assessed as adiponectin level at 30 mg/kg, po QD for 40 days (reference value: 11.9+/-1.5 ug/ml); assay type: functional
Rattus norvegicus [22] = assay: Antidiabetic activity in ZDF rat assessed as blood glucose level at 1 mg/kg, po QD for 40 days (reference value: 771+/-60 mg/dL); assay type: functional
[23] = AUC in SHR rat at 3 mg/kg, po; assay type: ADME, organism-based; set-up: dose 3 mg/kg, route oral; settings: plasma; method in brief: as §3
[24] = molecular target: T3, Type-2 angiotensin II receptor (Homo sapiens, UniProt P50052); assay: Binding affinity to human Angiotensin receptor 2
T3 sequence (P50052 whole entry): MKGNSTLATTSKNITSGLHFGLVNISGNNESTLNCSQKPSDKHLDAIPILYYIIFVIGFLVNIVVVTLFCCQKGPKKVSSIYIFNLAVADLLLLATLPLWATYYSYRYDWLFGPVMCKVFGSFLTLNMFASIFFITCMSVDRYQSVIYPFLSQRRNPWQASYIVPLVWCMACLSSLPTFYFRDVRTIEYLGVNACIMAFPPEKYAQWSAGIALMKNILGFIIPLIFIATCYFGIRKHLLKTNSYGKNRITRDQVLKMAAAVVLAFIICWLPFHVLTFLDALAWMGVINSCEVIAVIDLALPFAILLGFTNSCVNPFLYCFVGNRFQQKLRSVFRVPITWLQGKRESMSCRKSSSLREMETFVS

IC50 [1]: 1.6 nM | half-life [5]: 2.1 h | AUC [6]: 28 µg·h/mL | AUC [8]: 0.32 µg·h/mL | Activity [9]: inactive | AUC [10]: 2600 µg·h/mL | AUC [16]: 1.22 µg·h/mL | AUC [23]: 1.28 µg·h/mL | Ki [24]: > 10000 nM
SMILES: CCc1nc2c(C)cc(CC(C)C)nc2n1[C@H]1CCc2cc(-c3ccccc3-c3nnn[nH]3)ccc21
Activity (Rattus norvegicus [2]): 11.4 µg/mL | Activity (Rattus norvegicus [3]): 202 g | Activity (Rattus norvegicus [4]): 520 mg/dL | Activity (Rattus norvegicus [7]): 771 mg/dL | Activity (Rattus norvegicus [11]): >60 mmHg | Activity (Rattus norvegicus [12]): 10.2 µg/mL | Activity (Rattus norvegicus [13]): 128 g | Activity (Rattus norvegicus [14]): 36 mmHg | Activity (Rattus norvegicus [15]): Active | Activity (Rattus norvegicus [17]): 24.4 µg/mL | Activity (Rattus norvegicus [18]): 202 g | Activity (Rattus norvegicus [19]): 288 mg/dL | Activity (Rattus norvegicus [20]): 734 mg/dL | Activity (Rattus norvegicus [21]): 24.3 µg/mL | Activity (Rattus norvegicus [22]): 612 mg/dL
